Results on nine compounds are retold here after ChEMBL document CHEMBL3399923, “Design and synthesis of new bioisosteres of spirooxindoles (MI-63/219) as anti-breast cancer agents” (Bioorg Med Chem, 2015).

SMILES strings stand for the structures. pIC50: −log10 of the molar value.

One assay has as its system MDA-MB-231. Kind of assay: Cytotoxicity against human MDA-MB-231 cells after 48 hrs by MTT assay. Type of assay: functional, cell-based. The settings on record: MDA-MB-231, 48 h. An outline of the steps: (§1)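 MTT viability screen for cytotoxicity across the breast cancer and normal kidney epithelial lines; IC50 reported in µM.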
A further assay concerns MCF7. Put plainly: Cytotoxicity against human MCF7 cells after 48 hrs by MTT assay. The format is functional, cell-based. The note with it: MCF7, 48 h. An outline of the steps: as §1
The next assay relates to HEK293. Put plainly: Cytotoxicity against human HEK293 cells after 48 hrs by MTT assay. The note with it: HEK293, 48 h. The format is cell-based. An outline of the steps: as §1
The subject of the next assay is Vero. Kind of assay: Cytotoxicity against African green monkey Vero cells after 48 hrs by MTT assay. The format is cell-based. The note with it: Chlorocebus sabaeus. An outline of the steps:
as §1

Regarding `COc1ccc([C@H]2C(C(=O)c3ccccc3)C3(N[C@@H]2c2ccccc2)C(=O)Nc2ccccc23)cc1` (stereo not given in full), the pIC50 in the assay with MDA-MB-231 is 4.52; in the assay with MCF7, 4.69; in the assay on HEK293, less than 4.30; with Vero it was 4.36.
Regarding `CC/C(=C(\c1ccc(O)cc1)c1ccc(OCCN(C)C)cc1)c1ccccc1`, the pIC50 in the assay with MCF7 was 4.87; in the assay on HEK293 it was less than 4.30; in the assay on Vero, less than 4.30.
In the case of `CC(CN(C)C)Oc1ccc(C(=O)C2[C@H](c3ccccc3)[C@@H](c3ccccc3)NC23C(=O)Nc2ccccc23)cc1` (stereo not given in full), the pIC50 in the assay with MDA-MB-231 is less than 4.30; with MCF7, 4.69; with HEK293, less than 4.30; in the assay with Vero, less than 4.30.
In the case of `CN(C)CCCOc1ccc(C(=O)C2[C@H](c3ccccc3)[C@@H](c3ccccc3)NC23C(=O)Nc2ccccc23)cc1` (stereo not given in full), the pIC50 in the assay with MDA-MB-231 is 5.04; in the assay on MCF7, 5.02; in the assay with HEK293 it was less than 4.30; with Vero it was less than 4.30.
Turning to `O=C(c1ccc(OCCN2CCCCC2)cc1)C1[C@H](c2ccccc2)[C@@H](c2ccccc2)NC12C(=O)Nc1ccc([N+](=O)[O-])cc12` (stereo not given in full), the pIC50 in the assay on MDA-MB-231 is 4.87; with MCF7, 4.82; in the assay on HEK293, 4.73; with Vero it was 4.65.
On the same counts, the results for `O=C(c1ccc(OCCN2CCCCC2)cc1)C1[C@H](c2ccccc2)[C@@H](c2ccccc2)NC12C(=O)Nc1ccccc12` (stereo not given in full) are 4.55, 4.86, 4.51 and 4.49.
For `O=C(c1ccc(OCCN2CCCC2)cc1)C1[C@H](c2ccccc2)[C@@H](c2ccccc2)NC12C(=O)Nc1ccccc12` (stereo not given in full), the pIC50 was 4.77 in the assay on MDA-MB-231, 4.64 with MCF7, 4.60 in the assay on HEK293 and 4.71 with Vero.
Consider `O=C(c1ccc([N+](=O)[O-])cc1)C1[C@H](c2ccccc2)[C@@H](c2ccccc2)NC12C(=O)Nc1ccccc12` (stereo not given in full), for which the pIC50 is 4.53 in the assay with MDA-MB-231, 4.81 in the assay with MCF7, 4.67 in the assay on HEK293 and less than 4.30 with Vero.
On the same counts, the results for `COc1ccc(C2=N[C@@H](c3ccc(Cl)cc3)[C@@H](c3ccc(Cl)cc3)N2C(=O)N2CCNC(=O)C2)c(OC(C)C)c1` [NUTLIN-3] are 4.63, 4.94, less than 4.30 and less than 4.30.
